Bioassay records as filed in PubChem.
KCNK9 block = human KCNK9 channel inhibition; AID 488922; hit rate 1.2% among 310,000; B-score at 10 µM; HEK293 KCNK9, FluxOR thallium flux fluorescence; active compounds read low; Q9NPC2;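 active = ratio B-score over 3 SD below the library mean, with starting fluorescence within 5 SD of its mean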;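 note: negative B-score means less thallium flux so channel inhibition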
hERG rescue = shields human hERG channel from block by proarrhythmic agents | Q12809 | CHO-hERG, FluxOR thallium flux, dofetilide IC70 present | activation (rescue from dofetilide block), less the hit threshold, % at 10 µM | hit rate 0.51% among 310,000 | AID 1511;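 active = activation above the mean of controls blocked by dofetilide plus 5 SD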;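 note: thallium influx through hERG after potassium depolarization seen as dye fluorescence rise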
Kir21 inh = blocks the mouse Kir2.1 inward-rectifier potassium channel | B-score at 10 µM | HEK293-Kir2.1, FluxOR thallium flux fluorescence; active compounds read low | P35561 | AID 1672 | hit rate 0.85% among 310,000;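 active = fluorescence ratio B-score at or below minus 3 SD of library scores, with starting-brightness B-score within 2 SD, cut at about -4.2 in these data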;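 note: channel flux triggered by added potassium and thallium sulfate stimulus; B-score of peak minus minimum fluorescence over baseline after thallium stimulus; more negative B-score means stronger Kir2.1 block with less thallium influx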
KCNQ1 pot = human KCNQ1 channel potentiation or activation. CHO-K1 KCNQ1, thallium flux FluxOR fluorescence; active compounds read high. B-score at 10 µM. hit rate 0.35% among 310,000. P51787. AID 2648;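 active = fluorescence ratio B-score, a plate-corrected score, at least three library SD, with initial intensity B-score within 5 SD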
Target sequence (P51787 whole entry, looked up): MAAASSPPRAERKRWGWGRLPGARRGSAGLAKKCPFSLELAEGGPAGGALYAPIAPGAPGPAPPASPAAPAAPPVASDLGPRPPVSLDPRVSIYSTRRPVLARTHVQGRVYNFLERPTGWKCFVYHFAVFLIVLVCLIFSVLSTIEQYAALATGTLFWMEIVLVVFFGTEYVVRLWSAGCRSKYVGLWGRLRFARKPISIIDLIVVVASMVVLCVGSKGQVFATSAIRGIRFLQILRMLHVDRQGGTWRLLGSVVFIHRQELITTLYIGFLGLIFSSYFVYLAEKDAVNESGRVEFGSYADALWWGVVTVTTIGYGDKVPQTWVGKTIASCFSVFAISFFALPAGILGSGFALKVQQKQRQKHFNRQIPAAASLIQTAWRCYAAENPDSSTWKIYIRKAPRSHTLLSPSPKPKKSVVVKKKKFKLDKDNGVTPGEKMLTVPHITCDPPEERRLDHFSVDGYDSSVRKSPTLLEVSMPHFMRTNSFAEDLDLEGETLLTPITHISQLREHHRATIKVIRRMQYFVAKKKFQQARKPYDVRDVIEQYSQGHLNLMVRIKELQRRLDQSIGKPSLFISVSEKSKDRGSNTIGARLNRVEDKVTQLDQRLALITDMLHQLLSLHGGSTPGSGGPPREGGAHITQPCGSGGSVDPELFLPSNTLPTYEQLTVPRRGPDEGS
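Assay system: CHO-K1 cells stably expressing KCNQ1; Medium: assay buffer with matched DMSO; Also added: K+/Tl+ depolarizing stimulus; Dosing: single dose; Timing: dye 90 min, compound 20 min, room temperature; Measured by: kinetic FluxOR thallium fluorescence, 10-s 1-Hz baseline, 110-s post-stimulus read; Read-out: peak-minus-minimum fluorescence over initial fluorescence, negative-control normalized, B-scored.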
KCNQ1 block = blocks the human KCNQ1 potassium channel. P51787. CHO-K1 KCNQ1, FluxOR thallium flux fluorescence; active compounds read high. B-score at 10 µM. hit rate 1.3% among 310,000. AID 2642;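 active = compounds whose thallium flux B-score, printed positive for inhibition, exceeds three library SD while starting fluorescence stays within three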;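 note: channel opened by potassium depolarization with thallium stimulus after 20 min compound exposure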
KCNK3 block = human KCNK3 channel inhibition, primary screen | AID 602410 | CHO-KCNK3 thallium flux, FluxOR fluorescence; active compounds read low | O14649 | hit rate 0.84% among 340,000 | B-score at 10 µM;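 active = B-score under library mean minus 4 SD, starting fluorescence ratio at most library mean plus 5 SD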;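 note: more negative B-score means stronger inhibition of thallium flux through KCNK3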
KCNK9 block conf = human KCNK9 inhibitor confirmation | inhibition, % at 10 µM | HEK293 KCNK9 cells, FluxOR thallium flux fluorescence | AID 492992 | hit rate 43% among 4,900 | shares compounds with KCNK9 block;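 active = thallium signal inhibited by more than 5 SD of the compound-free buffer control wells, on both duplicate plates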;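 note: 0% = assay buffer control wells without compound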
Kir21 sel = mouse Kir2.1 off-target activity of KCNK9 modulators | shares compounds with KCNK9 block | Kir2.1 cells, FluxOR thallium flux fluorescence | inhibition, % at 10 µM | hit rate 4% among 4,900 | AID 492993;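 active = thallium signal drop more than 5 SD beyond the mean of the no-compound control wells, seen in both duplicate plates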;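 note: signal is fluorescence rise after thallium addition divided by baseline fluorescence; plate controls were assay buffer only for no effect and full block by chlorpromazine control for full effect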
HEK293 Tl ctr = non-induced cell nonspecific activity of KCNK9 modulators; non-induced KCNK9-HEK293, FluxOR thallium flux; shares compounds with KCNK9 block; inhibition, % at 10 µM; hit rate 40% among 4,900;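 active = thallium signal drop beyond 5 SD of the untreated control mean, on both duplicate plates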;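 note: plate controls were buffer only IC0 wells for no effect and SID17386958 at its maximal inhibitory level for full effect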
An asterisk follows results filed as active; i = inactive; / = not tested or not shown. Hits are enriched below; roughly 3.8% of the tested compounds scored in any of these assays.

SMILES	KCNK9 block	hERG rescue	Kir21 inh	KCNQ1 pot	KCNQ1 block	KCNK3 block	KCNK9 block conf	Kir21 sel	HEK293 Tl ctr
Cc1c(Br)c([N+](=O)[O-])nn1CC(=O)N1CCN(C23CC4CC(CC(C4)C2)C3)CC1	i	-10	-1.1	i	i	i	/	/	/
COC(=O)c1cc(CN2CCN(c3ccccc3)CC2)ccc1O	i	-3	-0.45	i	i	i	i	i	i
Cc1ccc(-n2nc3c(c2NC(=O)c2ccc(F)c(F)c2)CS(=O)(=O)C3)cc1	i	-10	0.06	i	i	i	/	/	/
COc1ccc(-c2csc(NC(=O)C3COc4ccccc4O3)n2)cc1OC (centres undefined)	-16*	-16	0.01	i	i	-10*	64%*	i	i
Cc1ccc(Nc2nc(Cl)nc(NC(C)(C)C)n2)cc1	i	-7	-0.18	i	i	i	/	/	/
Clc1ccc(-c2nnsc2SCc2ccccc2)cc1	-11*	-8	0.03	i	i	i	i	i	44%*
O=C(CSc1nc(N2CCCCC2)nc(N2CCCCC2)n1)N1CCN(c2ccccc2)CC1	i	-2	1.5	i	i	i	i	i	i
N#Cc1ccccc1OCC(=O)NC(=O)NCc1ccco1	i	-2	-0.09	i	i	i	/	/	/
CC1CC(C)CN(S(=O)(=O)c2ccc(NC(=O)C3COc4ccccc4O3)cc2)C1 (centres undefined)	i	-6	-0.25	i	i	i	i	i	i
CC1CN(CC(O)c2ccc(Br)cc2)CCO1 (centres undefined)	/	/	/	/	/	i	/	/	/
Cc1cccnc1NC(=O)C1CCN(S(=O)(=O)c2c(C)noc2/C=C/c2ccco2)CC1	i	-11	0.24	i	i	i	i	i	i
O=C1NC(=S)SC1=Cc1ccc2c(c1)OCO2	/	/	/	/	/	i	/	/	/
Cc1ccc(N=C2NC(=O)/C(=C\c3ccc(C)s3)S2)cc1	i	0	1.5	i	i	i	/	/	/
Cc1cc(=O)n(CC(=O)NCCN2CCOCC2)c2c1c(C)nn2-c1ccccc1	i	-8	1.1	i	i	i	/	/	/
COc1ccccc1Cn1c(=S)[nH]c2cc(C(=O)NCC(OC)OC)ccc2c1=O	i	-3	2.2	i	i	i	/	/	/
O=C(OCc1ccccc1Cl)c1ccccc1C(=O)c1ccccc1	-8.7*	-5	-1.6	i	i	i	i	41%*	38%*
O=C(Oc1ccc2ccccc2c1Cl)N1CCCCCC1	-13*	-5	0.19	i	i	i	37%*	i	28%*
Cc1cccc(N2CCN(C(=O)Cc3ccccc3[N+](=O)[O-])CC2)c1C	i	-3	0.01	i	i	i	i	i	i
O=c1c2c(c(-c3ccccc3)nn1Cc1ccccc1)CCCC2	i	0	2.8	i	i	i	i	i	28%*
COc1ccc(Nc2nc(N3CCN(S(C)(=O)=O)CC3)nc3ccccc23)c(OC)c1	i	-7	0.03	i	i	i	/	/	/
O=C(c1ccc2[nH]c(=O)c(=O)[nH]c2c1)N1CCc2ccccc2C1	i	-4	0.07	i	i	i	/	/	/
CCOC(=O)c1sc(N(Cc2ccccc2)C(=O)CCl)nc1C	i	-14	-0.53	i	i	i	/	/	/
Cc1cc(OCC(=O)OCC(=O)N2CCc3ccccc3C2)ccc1Cl	/	/	/	/	/	i	/	/	/
O=C(CCCN1C(=O)NC2(CCCC2)C1=O)Nc1cccc(S(=O)(=O)N2CCOCC2)c1	/	/	/	/	/	i	/	/	/
C[C@H]1CC[C@H]2C(=O)N3[C@H](c4cccc(N5CCCC5=O)c4)[C@@H](C)CC[C@H]3C(=O)N2[C@@H]1c1cccc(N2CCCC2=O)c1	i	-8	0.67	i	i	/	/	/	/
SMILES	KCNK9 block	hERG rescue	Kir21 inh	KCNQ1 pot	KCNQ1 block	KCNK3 block	KCNK9 block conf	Kir21 sel	HEK293 Tl ctr
O=S(=O)(c1ccc(F)cc1)N1CC2CCCN2c2ccc(C(F)(F)F)cc21 (centres undefined)	-13*	-12	0.48	i	i	i	30%*	i	42%*
COc1ccc(-c2ccc(OC)c([C@H]3[C@@H]4C=CCC[C@@]4(C)C(=O)N3Cc3ccccc3)c2)cc1OC	i	-16	0.44	i	i	i	/	/	/
CC(C)COc1ccc(C(=O)N(CC(=O)Nc2ccccc2C(F)(F)F)Cc2ccco2)cc1	i	-14	0.57	i	i	i	i	i	i
O=C1c2ccccc2C(=O)N1Cc1ccco1	i	-7	-0.3	i	i	i	/	/	/
CCOC(=O)C1CCN(CCC(=O)Nc2ccc(F)cc2)CC1	i	-7	2.5	i	i	i	/	/	/
CCN(CC)C(=O)CSc1nc(-c2cccs2)cc(-c2cccs2)c1C#N	-9.8*	-21	-0.26	i	i	i	62%*	i	68%*
COCCN(C(=O)COC(=O)CCC(=O)c1cccs1)c1c(N)n(Cc2ccccc2)c(=O)[nH]c1=O	i	-11	0.66	i	i	i	/	/	/
N#Cc1cc2c(nc1SCc1cccc(Cl)c1)CCCCC2	-8.3*	-8	-0.75	i	i	i	27%*	i	35%*
CCC(CO)n1c(SCc2cc(=O)oc3cc(C)ccc23)nc2ccccc2c1=O (centres undefined)	-12*	-9	0.2	i	i	i	53%*	i	26%*
COc1ccc(CNC(=O)c2cc3ccccc3oc2=O)cc1	i	-2	0.15	i	i	i	/	/	/
CCN(N=Nc1cccc([N+](=O)[O-])c1)c1cccc([N+](=O)[O-])c1	-11*	-11	-1.5	i	i	i	59%*	i	40%*
Cc1ccc(NC(=O)Cc2nnc(SCC(=O)NC3CCCC3)n2C)cc1C	i	-14	0.26	i	i	i	/	/	/
O=C1C(Cc2ccccc2)Nc2ncnc(N3CCc4ccccc4C3)c2N1Cc1ccccc1 (centres undefined)	/	/	/	/	/	i	/	/	/
CCn1c(SCC#N)nc2c(c1=O)C1(CCCC1)Cc1ccccc1-2	-12*	-7	-3	i	i	i	47%*	i	i
COc1cc(NC(=O)Cn2cnc3c(NCc4ccccc4)ncnc32)cc(OC)c1OC	/	/	/	/	/	i	/	/	/
C=CCN1C=CC(=O)CC1	i	-10	1.2	i	i	i	/	/	/
